# Assay results of several laboratories.
# Compare with care: the assays were run in different laboratories.
# Target: BDNF/NT-3 growth factors receptor (NTRK2, Homo sapiens, UniProt Q16620)
SMILES,assay,setting,endpoint,value
CC(C)(C)c1cc(C=C(C#N)C#N)cc(Br)c1O,"enzyme activity, inhibitor",0.5 µM,remaining activity,90.9%
C#Cc1n[nH]c2c(-c3cn([C@@H](C)c4ccccc4)c(=O)[nH]c3=O)cc(F)cc12,"enzyme activity, inhibitor",0.1 µM,inhibition,6.2%
Cn1cncc1[C@](O)(COc1ccc(C#N)cc1-c1ccc(OC(F)(F)F)cc1)c1ccc(C#N)cc1,"cell-free assay, competition with immobilised ligand",1 µM,remaining binding,92%
Cc1nn(C)cc1-c1nc2c(N3CCN(Cc4ccc(Cl)cc4)CC3)c(Cl)cnc2[nH]1,"binding, competition with immobilised ligand",1 µM,remaining binding,44%
COc1cc(Nc2ncc(F)c(Nc3ccc4c(n3)NC(=O)C(C)(C)O4)n2)cc(OC)c1OC,"binding, competition with immobilised ligand",10 µM,inhibition,95%
COc1ncccc1-c1cnn2ccc(N3CCN(C(=O)OC(C)C)CC3)nc12,"binding, competition with immobilised ligand",1 µM,remaining binding,40%
Cn1cc(-c2cc(F)cc(N3CCn4c(cc5c4CCCC5)C3=O)c2CO)cc(Nc2ccc(N3CCN(C4COC4)CC3)cn2)c1=O,"enzyme activity, inhibitor",0.1 µM,inhibition,11%
C#Cc1n[nH]c2c(-c3cn(C(C)c4ccccn4)c(=O)[nH]c3=O)cc(F)cc12 (centres unmarked),"enzyme activity, inhibitor",1 µM,inhibition,2.8%
N#CC1(c2ccccn2)CCN(Cc2cc(C(=O)O)c(=O)n3ccccc23)CC1,"cell-free assay, competition with immobilised ligand",1 µM,remaining binding,84%
O=c1[nH]c2ccccc2n1C1CCN(Cc2ccc(-c3[nH]c4cc5ncnc5cc4nc3-c3ccccc3)cc2)CC1,cell-free assay,0.5 µM,remaining signal,99.4%
Nc1ncc(-c2nc(N3CCOCC3)nc(N3CCOCC3)n2)c(C(F)F)n1,"cell-free assay, competition with immobilised ligand",10 µM,remaining binding,74%
